Reference: ChEMBL document CHEMBL1140876, “Synthesis and antibacterial property of quinolines with potent DNA gyrase activity” (2009)
Converted amounts (≈) assume the structure as drawn. The source made the active and inactive calls. No cut-off for these calls is given here.

Tests used:
[1] = system: Pseudomonas aeruginosa; test: Antimicrobial activity against Pseudomonas aeruginosa at 15 ug after 24 hrs by disk diffusion method; format: functional; details: read-out: IZ
Summary of the method: (§1)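 Inoculum made in 0.85% saline against McFarland standard, swabbed evenly onto nutrient agar; sterile filter-paper discs set equidistant and loaded with equal volumes of drug at varying amounts; zone of inhibition measured after 24 h at 37 °C; ciprofloxacin reference.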

[2] = system: Klebsiella pneumoniae; test: Antimicrobial activity against Klebsiella pneumoniae by broth microdilution assay; format: functional
Summary of the method: (§2)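 Broth microdilution per NCCLS 1997 in 96-well plate; final inoculum 10^5 cfu/mL; incubated 35.7 °C in air 18–20 h; MIC read as lowest concentration with no visible growth.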

[3] = system: Staphylococcus aureus; test: Antimicrobial activity against Staphylococcus aureus at 10 ug after 24 hrs by disk diffusion method; format: functional; details: read-out: IZ; summary of the method: as §1
[4] = system: Escherichia coli; test: Antimicrobial activity against Escherichia coli at 25 ug after 24 hrs by disk diffusion method; format: functional; details: read-out: IZ; summary of the method: as §1
[5] = system: Escherichia coli; test: Antimicrobial activity against Escherichia coli by broth microdilution assay; format: functional; summary of the method: as §2
[6] = system: Staphylococcus aureus; test: Antimicrobial activity against Staphylococcus aureus at 25 ug after 24 hrs by disk diffusion method; format: functional; details: read-out: IZ; summary of the method: as §1
[7] = system: Klebsiella pneumoniae; test: Antimicrobial activity against Klebsiella pneumoniae at 15 ug after 24 hrs by disk diffusion method; format: functional; details: read-out: IZ; summary of the method: as §1
[8] = system: Pseudomonas aeruginosa; test: Antimicrobial activity against Pseudomonas aeruginosa by broth microdilution assay; format: functional; summary of the method: as §2
[9] = system: Escherichia coli; test: Antimicrobial activity against Escherichia coli at 15 ug after 24 hrs by disk diffusion method; format: functional; details: read-out: IZ; summary of the method: as §1
[10] = system: Bacillus subtilis; test: Antimicrobial activity against Bacillus subtilis at 20 ug after 24 hrs by disk diffusion method; format: functional; details: read-out: IZ; summary of the method: as §1
[11] = system: Klebsiella pneumoniae; test: Antimicrobial activity against Klebsiella pneumoniae at 10 ug after 24 hrs by disk diffusion method; format: functional; details: read-out: IZ; summary of the method: as §1
[12] = system: Pseudomonas aeruginosa; test: Antimicrobial activity against Pseudomonas aeruginosa at 10 ug after 24 hrs by disk diffusion method; format: functional; details: read-out: IZ; summary of the method: as §1
[13] = system: Salmonella typhimurium; test: Antimicrobial activity against Salmonella Typhimurium at 20 ug after 24 hrs by disk diffusion method; format: functional, Salmonella enterica subsp. enterica serovar Typhimurium; details: Salmonella enterica, read-out: IZ; summary of the method: as §1
[14] = system: Bacillus subtilis; test: Antimicrobial activity against Bacillus subtilis by broth microdilution assay; format: functional; summary of the method: as §2
[15] = system: Salmonella typhimurium; test: Antimicrobial activity against Salmonella Typhimurium at 10 ug after 24 hrs by disk diffusion method; format: functional, Salmonella enterica subsp. enterica serovar Typhimurium; details: Salmonella enterica, read-out: IZ; summary of the method: as §1
[16] = system: Staphylococcus aureus; test: Antimicrobial activity against Staphylococcus aureus at 15 ug after 24 hrs by disk diffusion method; format: functional; details: read-out: IZ; summary of the method: as §1
[17] = system: Staphylococcus aureus; test: Antimicrobial activity against Staphylococcus aureus at 20 ug after 24 hrs by disk diffusion method; format: functional; details: read-out: IZ; summary of the method: as §1
[18] = system: Salmonella typhimurium; test: Antimicrobial activity against Salmonella Typhimurium at 5 ug after 24 hrs by disk diffusion method; format: functional, Salmonella enterica subsp. enterica serovar Typhimurium; details: Salmonella enterica, read-out: IZ; summary of the method: as §1
[19] = system: Klebsiella pneumoniae; test: Antimicrobial activity against Klebsiella pneumoniae at 25 ug after 24 hrs by disk diffusion method; format: functional; details: read-out: IZ; summary of the method: as §1
[20] = system: Pseudomonas aeruginosa; test: Antimicrobial activity against Pseudomonas aeruginosa at 25 ug after 24 hrs by disk diffusion method; format: functional; details: read-out: IZ; summary of the method: as §1
[21] = system: Salmonella typhimurium; test: Antimicrobial activity against Salmonella Typhimurium at 15 ug after 24 hrs by disk diffusion method; format: functional, Salmonella enterica subsp. enterica serovar Typhimurium; details: Salmonella enterica, read-out: IZ; summary of the method: as §1
[22] = system: Klebsiella pneumoniae; test: Antimicrobial activity against Klebsiella pneumoniae at 20 ug after 24 hrs by disk diffusion method; format: functional; details: read-out: IZ; summary of the method: as §1
[23] = Inhibition of DNA gyrase assessed as conversion of relaxed pBR322 to supercoiled form
Summary of the method: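 Supercoiling in 15 µL reactions: gyrase assay buffer, 150 ng relaxed pBR322, 2–3 µL purified DNA gyrase, 3 h at 37 °C (E. coli); stopped with 50% glycerol/0.25% bromophenol blue; 1% agarose in 1× TBE pH 8.3, 90 V 3 h; ethidium bromide stain; supercoiled band brightness by densitometry. Ciprofloxacin comparator.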

[24] = system: Escherichia coli; test: Antimicrobial activity against Escherichia coli at 10 ug after 24 hrs by disk diffusion method; format: functional; details: read-out: IZ; summary of the method: as §1
[25] = system: Salmonella typhi; test: Antimicrobial activity against Salmonella typhi by broth microdilution assay; format: functional, Salmonella enterica subsp. enterica serovar Typhi; details: Salmonella enterica
Summary of the method: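 Broth microdilution in 96-well plates following the NCCLS 1997 protocol. Final inoculum was 10^5 cfu/mL, with a control organism run alongside. Plates were incubated at 35.7 °C in air for 18–20 h. MIC is the lowest concentration with no visible growth.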

[26] = system: Salmonella typhimurium; test: Antimicrobial activity against Salmonella Typhimurium at 25 ug after 24 hrs by disk diffusion method; format: functional, Salmonella enterica subsp. enterica serovar Typhimurium; details: Salmonella enterica, read-out: IZ; summary of the method: as §1
[27] = system: Pseudomonas aeruginosa; test: Antimicrobial activity against Pseudomonas aeruginosa at 5 ug after 24 hrs by disk diffusion method; format: functional; details: read-out: IZ; summary of the method: as §1
[28] = system: Escherichia coli; test: Antimicrobial activity against Escherichia coli at 5 ug after 24 hrs by disk diffusion method; format: functional; details: read-out: IZ; summary of the method: as §1
[29] = system: Klebsiella pneumoniae; test: Antimicrobial activity against Klebsiella pneumoniae at 5 ug after 24 hrs by disk diffusion method; format: functional; details: read-out: IZ; summary of the method: as §1
[30] = system: Staphylococcus aureus; test: Antimicrobial activity against Staphylococcus aureus by broth microdilution assay; format: functional; summary of the method: as §2
[31] = Inhibition of DNA gyrase assessed as pBR322 DNA relaxation at 5 uM
Summary of the method: (§3)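 Relaxation without ATP: gyrase (60 nM) with supercoiled pBR322 DNA (6 nM) and drug at […] for 1 h at 37 °C; relaxation judged by gel. Ciprofloxacin, novobiocin and nalidixic acid comparators.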

[32] = system: Escherichia coli; test: Antimicrobial activity against Escherichia coli at 20 ug after 24 hrs by disk diffusion method; format: functional; details: read-out: IZ; summary of the method: as §1
[33] = system: Bacillus subtilis; test: Antimicrobial activity against Bacillus subtilis at 25 ug after 24 hrs by disk diffusion method; format: functional; details: read-out: IZ; summary of the method: as §1
[34] = system: Escherichia coli; test: Inhibition of DNA gyrase gene expression in Escherichia coli assessed as decrease in band intensity by RT-PCR amplification
Summary of the method: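 E. coli treated with drug; total RNA from cells sampled up to 24 h; 2 µg RNA to cDNA with MMLV reverse transcriptase; gyrase gene PCR (94 °C 4 min initial denaturation, 72 °C 7 min final extension); products on agarose gel, band intensity normalized to GAPDH; untreated cells as negative control.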

[35] = system: Pseudomonas aeruginosa; test: Antimicrobial activity against Pseudomonas aeruginosa at 20 ug after 24 hrs by disk diffusion method; format: functional; details: read-out: IZ; summary of the method: as §1
[36] = system: Staphylococcus aureus; test: Antimicrobial activity against Staphylococcus aureus at 5 ug after 24 hrs by disk diffusion method; format: functional; details: read-out: IZ; summary of the method: as §1
[37] = system: Bacillus subtilis; test: Antimicrobial activity against Bacillus subtilis at 15 ug after 24 hrs by disk diffusion method; format: functional; details: read-out: IZ; summary of the method: as §1
[38] = system: Bacillus subtilis; test: Antimicrobial activity against Bacillus subtilis at 10 ug after 24 hrs by disk diffusion method; format: functional; details: read-out: IZ; summary of the method: as §1
[39] = Inhibition of DNA gyrase assessed as pBR322 DNA relaxation at 1 uM; summary of the method: as §3

## COc1ccc2c(c1)C(c1ccccc1)[C@@H]1Cn3cccc3[C@@H]1N2 (stereo partly drawn)
[1]
  zone of inhibition at 15 µg/disc: 28 mm
[2]
  MIC50: 0.25 µg/mL (≈ 0.79 µM)
  MIC90: 2 µg/mL (≈ 6.32 µM)
[3]
  zone of inhibition at 10 µg/disc: 24 mm
[4]
  zone of inhibition at 25 µg/disc: 23 mm
[5]
  MIC50: 0.125 µg/mL (≈ 0.395 µM)
  MIC90: 0.25 µg/mL (≈ 0.79 µM)
[6]
  zone of inhibition at 25 µg/disc: 36 mm
[7]
  zone of inhibition at 15 µg/disc: 16 mm
[8]
  MIC50: 0.125 µg/mL (≈ 0.395 µM)
  MIC90: 1 µg/mL (≈ 3.16 µM)
[9]
  zone of inhibition at 15 µg/disc: 16 mm
[10]
  zone of inhibition at 20 µg/disc: 10 mm
[11]
  zone of inhibition at 10 µg/disc: 14 mm
[12]
  zone of inhibition at 10 µg/disc: 26 mm
[13]
  zone of inhibition at 20 µg/disc: 22 mm
[14]
  MIC50: 0.3 µg/mL (≈ 0.948 µM)
  MIC90: 2 µg/mL (≈ 6.32 µM)
[15]
  zone of inhibition at 10 µg/disc: 16 mm
[16]
  zone of inhibition at 15 µg/disc: 26 mm
[17]
  zone of inhibition at 20 µg/disc: 30 mm
[18]
  zone of inhibition at 5 µg/disc: 10 mm
[19]
  zone of inhibition at 25 µg/disc: 26 mm
[20]
  zone of inhibition at 25 µg/disc: 36 mm
[21]
  zone of inhibition at 15 µg/disc: 18 mm
[22]
  zone of inhibition at 20 µg/disc: 24 mm
[23]
  Activity: Active
[24]
  zone of inhibition at 10 µg/disc: 14 mm
[25]
  MIC50: 0.06 µg/mL (≈ 0.19 µM)
  MIC90: 0.15 µg/mL (≈ 0.474 µM)
[26]
  zone of inhibition at 25 µg/disc: 24 mm
[27]
  zone of inhibition at 5 µg/disc: 24 mm
[28]
  zone of inhibition at 5 µg/disc: 12 mm
[29]
  zone of inhibition at 5 µg/disc: 10 mm
[30]
  MIC50: 0.5 µg/mL (≈ 1.58 µM)
  MIC90: 0.5 µg/mL (≈ 1.58 µM)
[31]
  Activity: inactive
[32]
  zone of inhibition at 20 µg/disc: 22 mm
[33]
  zone of inhibition at 25 µg/disc: 11 mm
[34]
  Activity: Active
[35]
  zone of inhibition at 20 µg/disc: 34 mm
[36]
  zone of inhibition at 5 µg/disc: 20 mm
[37]
  zone of inhibition at 15 µg/disc: 9 mm
[38]
  zone of inhibition at 10 µg/disc: 8 mm

## O=C1c2ccccc2C(=O)C12Nc1ccc(Br)cc1[C@H]1OCCC[C@H]12
[1]
  zone of inhibition at 15 µg/disc: 16 mm
[2]
  MIC50: 0.25 µg/mL (≈ 0.628 µM)
  MIC90: 4 µg/mL (≈ 10 µM)
[3]
  zone of inhibition at 10 µg/disc: 9 mm
[4]
  zone of inhibition at 25 µg/disc: 13 mm
[5]
  MIC50: 2 µg/mL (≈ 5.02 µM)
  MIC90: 4 µg/mL (≈ 10 µM)
[6]
  zone of inhibition at 25 µg/disc: 14 mm
[7]
  zone of inhibition at 15 µg/disc: 13 mm
[8]
  MIC50: 1 µg/mL (≈ 2.51 µM)
  MIC90: 8 µg/mL (≈ 20.1 µM)
[9]
  zone of inhibition at 15 µg/disc: 10 mm
[10]
  zone of inhibition at 20 µg/disc: 9 mm
[11]
  zone of inhibition at 10 µg/disc: 10 mm
[12]
  zone of inhibition at 10 µg/disc: 14 mm
[13]
  zone of inhibition at 20 µg/disc: 14 mm
[14]
  MIC50: 5 µg/mL (≈ 12.6 µM)
  MIC90: 5 µg/mL (≈ 12.6 µM)
[15]
  zone of inhibition at 10 µg/disc: 10 mm
[16]
  zone of inhibition at 15 µg/disc: 10 mm
[17]
  zone of inhibition at 20 µg/disc: 12 mm
[18]
  zone of inhibition at 5 µg/disc: 8 mm
[19]
  zone of inhibition at 25 µg/disc: 16 mm
[20]
  zone of inhibition at 25 µg/disc: 23 mm
[21]
  zone of inhibition at 15 µg/disc: 13 mm
[22]
  zone of inhibition at 20 µg/disc: 14 mm
[23]
  Activity: Active
[24]
  zone of inhibition at 10 µg/disc: 9 mm
[25]
  MIC50: 1.64 µg/mL (≈ 4.12 µM)
  MIC90: 2.5 µg/mL (≈ 6.28 µM)
[26]
  zone of inhibition at 25 µg/disc: 16 mm
[27]
  zone of inhibition at 5 µg/disc: 10 mm
[28]
  zone of inhibition at 5 µg/disc: 8 mm
[29]
  zone of inhibition at 5 µg/disc: 8 mm
[30]
  MIC50: 64 µg/mL (≈ 161 µM)
  MIC90: 64 µg/mL (≈ 161 µM)
[31]
  Activity: inactive
[32]
  zone of inhibition at 20 µg/disc: 12 mm
[33]
  zone of inhibition at 25 µg/disc: 10 mm
[35]
  zone of inhibition at 20 µg/disc: 20 mm
[36]
  zone of inhibition at 5 µg/disc: 8 mm
[37]
  zone of inhibition at 15 µg/disc: 8 mm

## CO[C@@H]1[C@@H](OC(N)=O)[C@@H](O)[C@H](Oc2ccc3c(O)c(NC(=O)c4ccc(O)c(CC=C(C)C)c4)c(=O)oc3c2C)OC1(C)C
[39]
  Activity: Active
[31]
  Activity: inactive
